# High-throughput results: PubChem, several laboratories
# Ecoli tolC = growth inhibitors of E. coli BW25113 tolC mutant; OD615; growth inhibition, % at 10 µM (by protocol); 2.2% of 65,000 active; AID 573;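 active = growth inhibition at or above a cutoff equal to the mean over every tested compound plus 3 SD, cut at about 60% in these data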;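 note: growth measured after 20 h incubation at 37 °C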
#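 test system = E. coli BW25113 ΔtolC::kan bacteria | medium = LB with kanamycin 50 µg/mL | signal = OD at 615 nm | schedule = 37 °C, 20 h exposure | evaluation = % inhibition of E. coli growth | compound dosing = one dose of 10 µM final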
# Cav32 inh = inhibitors of human Cav3.2 T-type calcium channel; O95180; Cav3.2-expressing cells, Fluo-4 calcium fluorescence FDSS; hits give low values; B-score at 10 µM; 4% of 100,000 active; AID 449739;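 active = single-dose well whose peak fluorescence ratio is a statistical outlier from its plate by either plate-standardised score or position-corrected B-score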
# Pyk2 oligo antag = antagonists of human Pyk2 oligomerization; 0.83% of 99,000 active; z-score (the deposit names both 25 µM and 10 µM); Q293 cells, Pyk2 FERM NanoBiT luminescence; hits give low values; AID 1347419; Q14289;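 active = Z-score of -3 or lower, scaled per plate to the spread of control and sample wells; inactive = z-score above -3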;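 note: negative z-score means lost luminescence so less FERM oligomerization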
# PostGolgi yeast = growth inhibition of a yeast mutant, post-Golgi transport screen | post-Golgi transport phenotypic cell assay | inhibition, % at 10 µM | 0.9% of 98,000 active;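 note: yeast cells grown in 1536-well plates; yeast grown about 18 h at 30C before absorbance read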
# E coli WT exp = growth inhibitors of E. coli BW25113 wild type; growth inhibition, % at 100 µM; OD600 absorbance; 0.15% of 98,000 active;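 active = growth inhibition above about 50% at one test dose, limit read from the data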;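 note: growth measured after 20 h incubation at 37 °C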
# PostGolgi ctrl = inhibits growth of the yeast control strain. efflux-deficient yeast background strain, growth absorbance A615, 16 h. inhibition, % at 10 µM. 5% of 98,000 active
# Starred values were filed as active, the others as inactive; . = no result given. An excerpt weighted towards active compounds, which were near 8.7% of everything screened. Cut-off read from the data, not from the text of the source, unless noted: active = inhibition above about 30%; inactive = the rest.
SMILES,Ecoli tolC,Cav32 inh,Pyk2 oligo antag,PostGolgi yeast,E coli WT exp,PostGolgi ctrl
Cc1cc(Nc2ccccc2)nc(N2CCOCC2)n1,.,-0.848,0.07,4.9,3.0,5.3
Cc1cc(=O)[nH]c(SCC(=O)Nc2ccc(Br)cc2)c1C#N,.,-9.83*,-0.79,2.6,34.0,11.6
COc1nc(Nc2cccc(C)c2)nc(N2CCCCC2)n1,7.6,.,-1.27,5.5,2.0,36.0*
O=S(=O)(c1ccc(S(=O)(=O)N2CCN(Cc3ccccc3)CC2)cc1)N1CCOCC1,-13.8,0.0135,.,-1.6,2.0,-4.3
COc1cccc(CNC(=O)CSCc2cnn(-c3ccccc3)c2-n2cccc2)c1OC,.,-5.98*,-0.63,18.7,-11.0,10.8
CCCC(=O)c1ccc(N2CCCCCC2)c(F)c1,67.7*,.,0.49,-1.4,-8.0,2.1
O=C(Nc1cccc2cccnc12)c1ccc(Br)o1,92.5*,-0.103,-0.97,16.5,7.0,15.9
Cc1cccc(Nc2ncccc2C(=O)NCc2cccs2)c1C,.,-2.62,-1.28,-7.5,-15.0,33.9*
CN(C)c1ccc(/C=N/c2cc(-c3ccccc3)nn2-c2ccccc2)cc1,.,-0.0335,-0.39,27.5,-9.0,-4.5
O=C(Nc1ccc(S(=O)(=O)N2CCc3ccccc3C2)cc1)C1CCCO1 (configuration not stated),5.1,-3.95*,2.32,-9.8,-2.0,7.0
CCOc1ccc(C2C(C#N)=C(N)SC(N)=C2C#N)c(OCC)c1,10.4,1.75,-0.43,14.0,-8.0,7.8
CCN(CC)CCCNC(=O)C1CCC(=O)N(c2ccc(OC)cc2)C1c1ccc(F)cc1 (configuration not stated),-4.2,0.0288,-0.24,12.5,5.0,1.7
CCCc1cc(-c2n[nH]c(C)c2-c2ccc(C(=O)OCC)o2)c(O)cc1O,30.6,-1.73,-0.98,-19.0,17.0,4.6
COc1cccc(CNC(=O)C(=O)NCC2CCCO2)c1 (configuration not stated),.,2.15,0.78,.,.,.
CCCCCC/C(C)=C1/SC(=S)NC1=O,.,-2.72,0.06,-2.8,14.0,55.0*
COC(=O)c1cc2ccsc2n1Cc1nc(-c2ccc(Cl)cc2)oc1C,.,-1.34,.,1.0,0.0,3.9
O=C1N2CCSC2=NC1(Nc1ccccn1)C(F)(F)F (configuration not stated),-18.9,.,0.63,-0.3,2.0,48.3*
Cc1ccc(-n2c(C)cc3c2CC(C)(C)CC3=O)cc1C,.,-2.68,-0.56,16.1,-4.0,31.2*
Cc1ccccc1OCC(=O)NNC(=S)NC(=O)c1ccco1,.,-3.55,0.03,37.6*,23.0,52.9*
O=C(COc1ccccc1)N1CCN(C(=O)c2cccs2)CC1,-17.2,0.259,0.12,4.2,-2.0,8.5
CCCNC(=O)NCCc1c(C)[nH]c2ccccc12,-0.9,-0.289,.,1.0,7.0,4.1
Clc1ccc(C(c2nnnn2C2CCCC2)N2CCN(c3nc4ccccc4s3)CC2)cc1 (configuration not stated),.,-8.13*,-3.29*,.,.,.
CC(C)(C)c1ccc(C(=O)NNC(=O)Cc2cccc3ccccc23)cc1,.,-4.17*,-0.28,-1.5,8.0,40.4*
COc1ccc(S(=O)(=O)Nc2ccc(Cl)cn2)c(C)c1C,39.6,-1.14,-2.66,-5.0,-9.0,21.7
COc1cccc(COc2nc3c(c(=O)n(C)c(=O)n3C)n2C)c1,6.1,-0.0029,1.21,3.3,-1.0,-2.4
SMILES,Ecoli tolC,Cav32 inh,Pyk2 oligo antag,PostGolgi yeast,E coli WT exp,PostGolgi ctrl
COc1ccc2c(c1)c1ncn(CCc3ccccc3)c(=O)c1n2C,.,-1.37,-0.26,-16.5,-5.0,39.2*
Cc1cc(NC(=O)c2c(F)cccc2F)n(-c2nc3ccccc3[nH]2)n1,.,-0.601,-1.74,-0.7,-7.0,30.0*
Cc1occc1-c1nnc(SCC(=O)N2CCN(c3ccccc3F)CC2)n1C,2.6,.,.,.,.,.
O=C(COc1ccc(Cl)cc1Cl)N1CCCN(C(=O)COc2ccc(Cl)cc2Cl)CC1,.,-4.58*,0.43,-4.7,-10.0,74.9*
CCCCC1(O)CC(C(F)(F)F)=NN1C(=O)COc1ccccc1 (configuration not stated),.,-4.23,0.05,.,.,.
Cc1ccc(S(=O)(=O)Nc2cccc3cccnc23)cc1,.,-0.561,0.72,-4.4,-3.0,21.5
COc1ccccc1C1CN=NC12CCCc1ccccc1C2=O (configuration not stated),.,-4.74*,-0.34,-14.3,3.0,34.9*
O=C(NNc1ccccn1)C(=O)NNS(=O)(=O)c1ccc(Cl)cc1,.,.,0.61,2.6,23.0,31.3*
CN(C(=O)c1ccc(-c2nn(C)c(=O)c3ccccc23)cc1)c1ccccc1,.,0.783,0.46,7.7,-2.0,11.9
c1ccc2c(c1)[nH]c1c(N3CCCC3)ncnc12,45.4,.,0.83,12.7,32.0,11.1
O=C1CCC(/C=C/c2ccccc2)=NN1Cc1ccccc1Cl,.,0.233,0.17,-15.8,-6.0,39.4*
CCOC(=O)CC(/C(C)=N\O)c1ccccc1 (configuration not stated),-19.7,0.406,0.42,-1.3,0.0,3.1
Cn1ccs/c1=N\S(=O)(=O)c1ccc(Br)cc1,.,0.0613,-0.24,-6.7,9.0,2.8
CCOC(=O)N1CCN(C(=O)CSCc2ccc(Cl)cc2)CC1,.,0.736,-0.14,1.9,-1.0,35.9*
Clc1ccc(Cl)c(-c2nn3c(COc4ccccc4)nnc3s2)c1,96.2*,2.19,0.73,-1.7,-1.0,-2.2
CC(C)(C)CC(=O)NCc1ccc(F)cc1,.,0.0131,-0.02,-2.9,5.0,-8.0
CC(=O)N1CCN=C1SCc1ccc(Br)cc1,-6.3,-4.81*,.,17.7,6.0,11.3
CSCC[C@H](NC(=O)C1CCN(S(=O)(=O)c2ccc(C)cc2)CC1)C(=O)NCc1ccco1,-8.2,2.62,0.25,-1.3,5.0,30.9*
COc1ccc(C2C(=O)N(C3CCCCC3)CC(=O)N2CC2COc3ccccc3O2)cc1 (configuration not stated),.,0.127,-1.44,-11.0,-6.0,15.8
C=C(C)CN1C(=O)C(O)(CC(=O)c2ccc3c(c2)OCCO3)c2ccccc21 (configuration not stated),16.3,-1.13,0.16,-9.7,3.0,41.2*
COc1ccc(-n2c(Cc3cccn3C)nnc2SCC(=O)Nc2ccc(F)cc2F)cc1,17.3,-8.44*,.,4.2,-10.0,7.8
O=C(O/N=C1/CCSc2ccccc21)c1ccc(F)cc1,.,-4.69*,-0.38,0.5,-8.0,18.4
CCN(CC)S(=O)(=O)c1cc(NC(=O)Cn2cnc3ccccc3c2=O)ccc1C,.,.,-0.9,8.6,7.0,7.3
CCOC(=O)CN1C(=O)N[C@@H](c2ccccc2)C(C(=O)OC)=C1C,.,1.42,.,.,.,.
